In ChEMBL document CHEMBL2380270, “Radiosynthesis and first evaluation in mice of [(18)F]NS14490 for molecular imaging of α7 nicotinic acetylcholine receptors” (Bioorg Med Chem, 2013):

Columns and labels:
Brain [1] = assay: Biodistribution in CD1 mouse brain measured at 60 mins by autoradiographic analysis; assay type: ADME, organism-based; details: in vivo, 1 h
[2] = Ratio of drug level in brain to plasma in CD1 mouse at 200 to 300 kBq, iv measured at 60 mins; assay type: ADME, organism-based; details: read-out: BPR
How it was run: (§1)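 Female CD-1 mice injected intravenously with 200–300 kBq tracer. Animals killed at 5, 15, 30 and 60 min (n = 3; n = 7 at 60 min). Brain and plasma activity gamma-counted as % ID/g wet weight, and the brain-to-plasma ratio taken from these values.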

[3] = Ratio of drug level in brain to plasma in CD1 mouse at 200 to 300 kBq, iv measured at 15 mins; assay type: ADME, organism-based; details: read-out: BPR; how it was run: as §1
[4] = n-Octanol-PBS distribution coefficient, log D of the compound at pH 7.2 after 30 mins by shake-flask method; assay type: physicochemical
[5] = Cyclohexane-PBS distribution coefficient, log D of the compound at pH 7.2 after 30 mins by shake-flask method; assay type: physicochemical; details: pH 7.2, 0.5 h
[6] = Stability of the compound in Tris-HCl buffer assessed as compound remaining at pH 6.7 measured at 5 mins by radio-TLC analysis; assay type: physicochemical; details: read-out: Stability
How it was run: (§2)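 Tracer formulated in isotonic saline, then diluted 1:20 into 50 mM Tris–HCl (pH 6.7) or PBS (pH 7.2). Stirred at 40 °C for up to 2 h, sampled at 5, 10, 30, 60, 90 and 120 min, and analysed by radio-TLC for intact tracer.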

[7] = Ratio of drug level in brain to plasma in CD1 mouse at 200 to 300 kBq, iv measured at 30 mins; assay type: ADME, organism-based; details: read-out: BPR; how it was run: as §1
[8] = Ratio of drug level in brain to plasma in CD1 mouse at 200 to 300 kBq, iv measured at 5 mins; assay type: ADME, organism-based; details: read-out: BPR; how it was run: as §1
[9] = Stability of the compound in PBS buffer assessed as compound remaining at pH 7.2 measured up to 2 hrs by radio-TLC analysis; assay type: physicochemical; details: read-out: Stability; how it was run: as §2
[10] = Stability of the compound in Tris-HCl buffer assessed as compound remaining at pH 6.7 measured up to 2 hrs by radio-TLC analysis; assay type: physicochemical; details: read-out: Stability; how it was run: as §2
[11] = Stability of the compound in PBS buffer assessed as compound remaining at pH 7.2 measured at 5 mins by radio-TLC analysis; assay type: physicochemical; details: read-out: Stability; how it was run: as §2
Lung = assay: Biodistribution in CD1 mouse lung at 200 to 300 kBq, iv measured at 60 mins by gamma counting analysis in presence of NS6740; assay type: ADME, organism-based; details: in vivo, 1 h
How it was run: (§3)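 Blocking design in female CD-1 mice, n = 7 per group. The blocker was given at 10 mg kg^-1 i.p. in 0.9% saline 10 min before i.v. 200–300 kBq [18F]radiotracer. Mice were killed at 60 min p.i. and organs weighed and gamma-counted as % ID per g wet weight. Blocked groups were compared with controls by two-tailed independent Student's t test.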

Blood = assay: Biodistribution in CD1 mouse blood at 200 to 300 kBq, iv measured at 60 mins by gamma counting analysis in presence of NS6740; assay type: ADME, organism-based; details: in vivo, 1 h
How it was run: (§4)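 Blocking study in female CD-1 mice, n = 7 per blocker, with a matching control group. SSR180711 or NS6740 given at 10 mg kg⁻¹ ip in 0.9% saline 10 min before iv radiotracer (200–300 kBq). Organs taken at 60 min p.i., weighed and gamma-counted; uptake as % ID per g wet weight. Compared with control by two-tailed independent Student's t test.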

Liver = assay: Biodistribution in CD1 mouse liver at 200 to 300 kBq, iv measured at 60 mins by gamma counting analysis in presence of NS6740; assay type: ADME, organism-based; details: in vivo, 1 h; how it was run: as §3
[12] = Biodistribution in CD1 mouse urine at 200 to 300 kBq, iv measured at 60 mins by gamma counting analysis in presence of NS6740; assay type: ADME, organism-based; details: in vivo, 1 h
How it was run: (§5)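 Female CD-1 mice given 200–300 kBq tracer intravenously. Animals anaesthetised for blood and urine sampling, then killed by cervical dislocation at 5, 15, 30 or 60 min (n = 3 per time; n = 7 at 60 min). Organs removed and weighed, activity gamma-counted, expressed as % injected dose per g wet weight. Blocking arm: 10 mg/kg i.p. in 0.9% saline, 10 min before tracer; two-tailed unpaired t test versus control.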

Stomach = assay: Biodistribution in CD1 mouse stomach at 200 to 300 kBq, iv measured at 60 mins by gamma counting analysis in presence of NS6740; assay type: ADME, organism-based; details: in vivo, 1 h; how it was run: as §3
[13] = biological target: Neuronal acetylcholine receptor subunit alpha-7 (Rattus norvegicus, UniProt Q05941); assay: Displacement of [3H]A-585539 from rat brain alpha7 nAChR by scintillation counting analysis
Pancreas = assay: Biodistribution in CD1 mouse pancreas at 200 to 300 kBq, iv measured at 60 mins by gamma counting analysis in presence of NS6740; assay type: ADME, organism-based; details: in vivo, 1 h; how it was run: as §3
Mus musculus [14] = assay: Biodistribution in CD1 mouse adrenal at 200 to 300 kBq, iv measured at 60 mins by gamma counting analysis in presence of NS6740; assay type: ADME, organism-based, Adrenal gland; details: in vivo, 1 h; how it was run: as §4
Spleen = assay: Biodistribution in CD1 mouse spleen at 200 to 300 kBq, iv measured at 60 mins by gamma counting analysis in presence of NS6740; assay type: ADME, organism-based; details: in vivo, 1 h; how it was run: as §3
Mus musculus [15] = assay: Biodistribution in CD1 mouse small intestine at 200 to 300 kBq, iv measured at 60 mins by gamma counting analysis in presence of NS6740; assay type: ADME, organism-based; details: in vivo, 1 h; how it was run: as §3
Kidney = assay: Biodistribution in CD1 mouse kidney at 200 to 300 kBq, iv measured at 60 mins by gamma counting analysis in presence of NS6740; assay type: ADME, organism-based; details: in vivo, 1 h; how it was run: as §4
Heart = assay: Biodistribution in CD1 mouse heart at 200 to 300 kBq, iv measured at 60 mins by gamma counting analysis in presence of NS6740; assay type: ADME, organism-based; details: in vivo, 1 h; how it was run: as §4
Urinary bladder = assay: Biodistribution in CD1 mouse bladder at 200 to 300 kBq, iv measured at 60 mins by gamma counting analysis in presence of NS6740; assay type: ADME, organism-based; details: in vivo, 1 h; how it was run: as §4
Mus musculus [16] = assay: Biodistribution in CD1 mouse thymus at 200 to 300 kBq, iv measured at 60 mins by gamma counting analysis in presence of NS6740; assay type: ADME, organism-based; details: in vivo, 1 h; how it was run: as §5
Muscle tissue = assay: Biodistribution in CD1 mouse muscle at 200 to 300 kBq, iv measured at 60 mins by gamma counting analysis in presence of NS6740; assay type: ADME, organism-based; details: in vivo, 1 h; how it was run: as §3
Zone of skin = assay: Biodistribution in CD1 mouse skin at 200 to 300 kBq, iv measured at 60 mins by gamma counting analysis in presence of NS6740; assay type: ADME, organism-based; details: in vivo, 1 h; how it was run: as §3
Brain [17] = assay: Biodistribution in CD1 mouse brain at 200 to 300 kBq, iv measured at 60 mins by gamma counting analysis in presence of NS6740; assay type: ADME, organism-based; details: in vivo, 1 h; how it was run: as §4
Mus musculus [18] = assay: Biodistribution in CD1 mouse large intestine at 200 to 300 kBq, iv measured at 60 mins by gamma counting analysis in presence of NS6740; assay type: ADME, organism-based; details: in vivo, 1 h; how it was run: as §4
Femur = assay: Biodistribution in CD1 mouse femur at 200 to 300 kBq, iv measured at 60 mins by gamma counting analysis in presence of NS6740; assay type: ADME, organism-based; details: in vivo, 1 h; how it was run: as §4
[19] = biological target: T1, Neuronal acetylcholine receptor subunit alpha-7 (Homo sapiens, UniProt P36544); assay: Displacement of [3H]-methyllycaconitine from human alpha7 nAChR transfected in human SH-SY5Y cells after 240 mins by liquid scintillation counting analysis; assay type: cell-based
How it was run: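 Homogenates of SH-SY5Y cells transfected with human α7 nAChR, with about 0.3 nM [3H]methyllycaconitine and compound 10 pM–10 µM in Tris–HCl pH 7.4 saline buffer. Incubated 240 min at room temperature; nonspecific binding defined with 300 µM (−)-nicotine tartrate. Filtered onto PEI-soaked GF/B, washed with ice-cold Tris, scintillation counted, triplicates; Ki via Cheng–Prusoff.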

Homo sapiens [20] = species on record: Homo sapiens; assay: Selectivity ratio of Ki for human alpha3beta4 nAChR to Ki for human alpha7 nAChR
[21] = biological target: Neuronal acetylcholine receptor; alpha4/beta2 (Homo sapiens, UniProt P17787+P43681); assay: Displacement of (+/-)[3H]-epibatidine from human alpha4beta2 nAChR transfected in HEK293 cells after 90 mins by liquid scintillation counting analysis; assay type: cell-based
How it was run: (§6)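 Homogenates of HEK293 cells transfected with human α4β2 or α3β4 nAChR, with about 0.5 nM (±)-[3H]epibatidine and compound 10 pM–10 µM. Buffer: 50 mM Tris–HCl pH 7.4 with NaCl, KCl, MgCl2 and CaCl2. Incubated 90 min at room temperature; nonspecific binding defined with 300 µM (−)-nicotine tartrate. Filtered onto PEI-soaked GF/B, scintillation counted, triplicates; IC50 by nonlinear regression, Ki by Cheng–Prusoff.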

Homo sapiens [22] = species on record: Homo sapiens; assay: Selectivity ratio of Ki for human alpha4beta2 nAChR to Ki for human alpha7 nAChR
[23] = biological target: Neuronal acetylcholine receptor; alpha3/beta4 (Homo sapiens, UniProt P30926+P32297); assay: Displacement of (+/-)[3H]-epibatidine from human alpha3beta4 nAChR transfected in HEK293 cells after 90 mins by liquid scintillation counting analysis; assay type: cell-based; how it was run: as §6
[24] = biological target: T1, Neuronal acetylcholine receptor subunit alpha-7; assay: Binding affinity to alpha7 nAChR (unknown origin)
How it was run: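 Radioligand competition on homogenates of SH-SY5Y cells transfected with human α7 nAChR. [³H]methyllycaconitine at about 0.3 nM working concentration, test ligand in serial dilution 10 pM–10 µM. Buffer 50 mM Tris–HCl pH 7.4 with 120 mM NaCl, 5 mM KCl, 2.5 mM MgCl₂, 1 mM CaCl₂. Nonspecific binding defined with 300 µM (−)-nicotine tartrate. Incubated 240 min at room temperature, then filtered on PEI-soaked GF/B and counted by scintillation. Run in triplicate; IC50 by non-linear regression, Ki by Cheng–Prusoff.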

T1 sequence (P36544 whole entry): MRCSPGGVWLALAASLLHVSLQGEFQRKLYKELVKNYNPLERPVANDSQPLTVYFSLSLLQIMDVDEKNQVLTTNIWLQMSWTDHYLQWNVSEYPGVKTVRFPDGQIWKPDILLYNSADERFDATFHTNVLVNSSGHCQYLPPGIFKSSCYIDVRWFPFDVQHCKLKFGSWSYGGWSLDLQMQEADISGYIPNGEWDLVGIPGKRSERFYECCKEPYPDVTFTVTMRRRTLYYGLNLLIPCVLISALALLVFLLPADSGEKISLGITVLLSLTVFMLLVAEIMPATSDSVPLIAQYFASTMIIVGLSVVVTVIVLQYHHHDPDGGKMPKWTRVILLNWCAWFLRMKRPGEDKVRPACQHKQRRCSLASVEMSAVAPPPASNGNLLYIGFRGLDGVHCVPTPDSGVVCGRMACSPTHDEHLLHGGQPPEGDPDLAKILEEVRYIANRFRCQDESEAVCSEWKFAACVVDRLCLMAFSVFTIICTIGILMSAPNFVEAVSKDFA
Neuronal acetylcholine receptor; alpha4/beta2, sequence (P17787 whole entry): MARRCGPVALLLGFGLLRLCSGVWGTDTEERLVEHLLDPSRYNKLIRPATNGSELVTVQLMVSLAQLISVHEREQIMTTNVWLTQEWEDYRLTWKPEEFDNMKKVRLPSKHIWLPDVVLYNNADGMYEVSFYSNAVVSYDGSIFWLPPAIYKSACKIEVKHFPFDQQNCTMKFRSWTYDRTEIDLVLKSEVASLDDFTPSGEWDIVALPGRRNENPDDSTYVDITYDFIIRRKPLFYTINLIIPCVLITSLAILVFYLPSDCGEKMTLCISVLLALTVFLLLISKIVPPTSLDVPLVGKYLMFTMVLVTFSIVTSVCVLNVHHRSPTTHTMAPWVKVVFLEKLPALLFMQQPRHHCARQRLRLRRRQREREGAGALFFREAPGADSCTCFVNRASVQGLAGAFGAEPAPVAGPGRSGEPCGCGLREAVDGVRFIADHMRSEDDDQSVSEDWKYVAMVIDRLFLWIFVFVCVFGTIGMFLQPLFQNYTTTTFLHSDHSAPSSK
Neuronal acetylcholine receptor; alpha4/beta2, sequence (P43681 whole entry): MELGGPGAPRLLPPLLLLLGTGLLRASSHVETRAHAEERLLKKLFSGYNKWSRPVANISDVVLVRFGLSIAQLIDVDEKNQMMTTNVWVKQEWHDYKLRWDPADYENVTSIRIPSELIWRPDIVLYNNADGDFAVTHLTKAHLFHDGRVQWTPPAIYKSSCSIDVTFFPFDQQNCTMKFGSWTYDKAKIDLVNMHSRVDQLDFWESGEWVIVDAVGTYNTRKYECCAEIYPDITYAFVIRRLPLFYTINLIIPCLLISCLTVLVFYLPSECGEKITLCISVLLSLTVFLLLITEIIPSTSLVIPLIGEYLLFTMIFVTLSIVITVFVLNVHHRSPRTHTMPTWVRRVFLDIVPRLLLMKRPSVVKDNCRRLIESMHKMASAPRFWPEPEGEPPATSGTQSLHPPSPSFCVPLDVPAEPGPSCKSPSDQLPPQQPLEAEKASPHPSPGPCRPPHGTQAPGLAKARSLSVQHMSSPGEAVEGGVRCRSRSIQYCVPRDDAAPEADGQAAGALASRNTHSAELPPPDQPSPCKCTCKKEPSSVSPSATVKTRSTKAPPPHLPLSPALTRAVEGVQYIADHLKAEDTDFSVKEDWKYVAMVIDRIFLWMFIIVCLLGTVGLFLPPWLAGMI
Neuronal acetylcholine receptor; alpha3/beta4, sequence (P30926 whole entry): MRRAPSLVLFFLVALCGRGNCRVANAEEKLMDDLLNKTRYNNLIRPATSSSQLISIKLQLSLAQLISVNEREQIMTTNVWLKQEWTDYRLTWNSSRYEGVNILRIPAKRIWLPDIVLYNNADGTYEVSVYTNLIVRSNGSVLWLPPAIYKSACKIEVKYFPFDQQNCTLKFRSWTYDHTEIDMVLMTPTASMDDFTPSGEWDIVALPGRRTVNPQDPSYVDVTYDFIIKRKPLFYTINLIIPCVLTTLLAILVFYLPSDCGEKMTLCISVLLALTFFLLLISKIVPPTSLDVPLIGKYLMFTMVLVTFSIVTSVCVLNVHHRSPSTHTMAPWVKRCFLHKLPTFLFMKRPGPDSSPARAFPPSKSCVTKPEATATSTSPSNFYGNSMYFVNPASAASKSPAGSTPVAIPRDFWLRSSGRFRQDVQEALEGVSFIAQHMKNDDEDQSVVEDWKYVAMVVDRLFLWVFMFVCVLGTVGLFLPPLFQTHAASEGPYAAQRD
Neuronal acetylcholine receptor; alpha3/beta4, sequence (P32297 whole entry): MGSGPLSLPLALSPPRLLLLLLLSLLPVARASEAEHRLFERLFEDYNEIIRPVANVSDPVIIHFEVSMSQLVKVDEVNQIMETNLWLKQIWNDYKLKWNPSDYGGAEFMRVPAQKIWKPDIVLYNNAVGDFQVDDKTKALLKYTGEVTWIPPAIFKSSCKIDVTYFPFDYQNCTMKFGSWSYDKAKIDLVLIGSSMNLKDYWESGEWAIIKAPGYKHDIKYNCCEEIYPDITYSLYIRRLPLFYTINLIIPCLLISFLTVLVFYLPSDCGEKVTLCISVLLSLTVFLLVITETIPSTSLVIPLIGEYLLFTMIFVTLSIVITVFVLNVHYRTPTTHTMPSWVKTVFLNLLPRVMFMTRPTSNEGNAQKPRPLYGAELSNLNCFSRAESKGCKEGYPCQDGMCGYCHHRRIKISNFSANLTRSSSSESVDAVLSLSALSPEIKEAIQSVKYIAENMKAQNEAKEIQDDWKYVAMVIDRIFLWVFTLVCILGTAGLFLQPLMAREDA
Neuronal acetylcholine receptor subunit alpha-7 (Rattus norvegicus, UniProt Q05941), sequence (Q05941 whole entry): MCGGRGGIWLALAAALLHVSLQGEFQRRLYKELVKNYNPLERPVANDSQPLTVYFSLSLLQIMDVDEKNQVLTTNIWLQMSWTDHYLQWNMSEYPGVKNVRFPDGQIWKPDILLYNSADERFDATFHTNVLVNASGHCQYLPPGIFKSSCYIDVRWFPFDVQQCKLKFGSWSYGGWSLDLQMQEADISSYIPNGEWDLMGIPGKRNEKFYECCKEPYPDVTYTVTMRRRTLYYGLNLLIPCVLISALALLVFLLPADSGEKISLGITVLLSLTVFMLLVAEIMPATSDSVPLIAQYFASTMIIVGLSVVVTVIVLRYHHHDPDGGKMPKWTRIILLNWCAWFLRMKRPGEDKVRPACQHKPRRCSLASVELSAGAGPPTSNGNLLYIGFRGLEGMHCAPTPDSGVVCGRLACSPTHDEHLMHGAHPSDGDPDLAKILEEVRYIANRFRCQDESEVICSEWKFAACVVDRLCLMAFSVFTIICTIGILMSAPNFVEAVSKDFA

[18F]c1ccc(-c2nnc(N3CCN4CCC3CC4)o2)cc1
Drug uptake (Brain [1]): 1.73 % ID/g

[18F]CCn1ccc2ccc(-c3nnc(N4CCN5CCC4CC5)o3)cc21
Kp at 1 h [2]: 0.26 | Kp at 0.25 h [3]: 0.18 | logD at 0.5 h [4]: 1.11 | logD [5]: -2.05 | remaining at 5 min [6]: 98% | Kp at 0.5 h [7]: 0.19 | Kp at 5 min [8]: 0.11 | remaining at 2 h [9]: ≥ 97% | remaining at 2 h [10]: ≥ 97% | remaining at 5 min [11]: 98%

O=C(c1ccc(-c2cccc(C(F)(F)F)c2)o1)N1CCN2CCC1CC2
Drug uptake (Lung): 4.56 % ID/g | Drug uptake (Blood): 0.75 % ID/g | Drug uptake (Liver): 6.67 % ID/g | Drug uptake [12]: 218 % ID/g | Drug uptake (Stomach): 9.71 % ID/g | Ki [13]: 1.1 nM | Drug uptake (Pancreas): 3.04 % ID/g | Drug uptake (Mus musculus [14]): 2.51 % ID/g | Drug uptake (Spleen): 6.57 % ID/g | Drug uptake (Mus musculus [15]): 15.3 % ID/g | Drug uptake (Kidney): 11.7 % ID/g | Drug uptake (Heart): 1.77 % ID/g | Drug uptake (Urinary bladder): 1.45 % ID/g | Drug uptake (Mus musculus [16]): 2.25 % ID/g | Drug uptake (Muscle tissue): 1.05 % ID/g | Drug uptake (Zone of skin): 1.7 % ID/g | Drug uptake (Brain [17]): 0.14 % ID/g | Drug uptake (Mus musculus [18]): 5.11 % ID/g | Drug uptake (Femur): 1.49 % ID/g

FCCn1ccc2ccc(-c3nnc(N4CCN5CCC4CC5)o3)cc21
Ki [19]: 2.5 nM | Ratio Ki (Homo sapiens [20]): 40.8 | Ki [21]: > 1000 nM | Ratio Ki (Homo sapiens [22]): > 400 | Ki [23]: 102 nM

Fc1ccc(-c2nnc(N3CCN4CCC3CC4)o2)cc1
Ki [24]: 11.6 nM
